Data reported in PubChem BioAssay AID1385 (PCMD, 2008).
About 170 (0.085%) of roughly 200,000 compounds were called active. The sample holds actives, similar compounds and a random draw of the others, so the mix is not that of the screen.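 How the source made its calls: active means inhibition above 40% at the single screening dose; inactive means the rest.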

Target: DNA repair protein RAD51 homolog 1 (Homo sapiens) (UniProt Q06609)
Test: human RAD51 strand exchange inhibitors, primary screen, biochemical, fluorescence (AID 1385);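 further: 0% = DMSO control wells and 100% = blanks with heterologous ssDNA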
Conditions: hRad51 DNA strand exchange, fluorescence dequenching; at 10 µM; hits give high values
Procedure, shortened: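 Material: human Rad51–ssDNA filaments; Probe or stimulus: labelled 47-mer dsDNA for strand exchange; Doses: single 10 µM dose; Incubation: 37 °C 15-min filament assembly, 30-min compound preincubation, 15-min exchange; Technique: FRET fluorescence dequenching, excitation 485 nm, emission 520 nm; Measure: Fluorescence-based percent inhibition, control- and blank-normalised; Benchmarks: plate control and blank wells.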

DNA repair protein RAD51 homolog 1 (Homo sapiens), sequence (Q06609 whole entry, looked up): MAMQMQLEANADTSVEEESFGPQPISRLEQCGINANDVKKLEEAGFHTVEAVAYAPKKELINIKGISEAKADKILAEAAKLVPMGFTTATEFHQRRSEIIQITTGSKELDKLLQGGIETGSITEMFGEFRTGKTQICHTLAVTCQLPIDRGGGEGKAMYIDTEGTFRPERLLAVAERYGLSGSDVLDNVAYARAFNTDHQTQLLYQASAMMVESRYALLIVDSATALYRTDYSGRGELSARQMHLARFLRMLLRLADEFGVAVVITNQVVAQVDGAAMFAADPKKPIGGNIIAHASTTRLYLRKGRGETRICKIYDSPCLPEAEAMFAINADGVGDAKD

inhibition, inactive:
FC(F)(F)c1cccc(-c2nc(COc3ccc(Cl)cc3Cl)no2)c1 4.51%, CCCN(CCC)S(=O)(=O)c1ccc(C(=O)N2CC3CCC(CC3)C2)cc1 4.87%, Cc1cc(=O)oc2c(C(=O)c3ccccc3)c(OCC(N)=O)ccc12 -5.93%, Cn1c2c(c(=O)n(C)c1=O)C(c1cccc(F)c1)C(C#N)=C(N)O2 (configuration not stated) 1.62%, CNC1(c2nnnn2-c2c(C)cccc2C)CCOC(C)(C)C1 (configuration not stated) 5.82%, O=C(CCc1ccccc1)NNc1ccc(F)cc1 4.26%, Oc1c(Br)cc(/C=N/NC(=S)NCC2CCCO2)cc1Br (configuration not stated) -9.24%, COc1ccc(Cl)cc1S(=O)(=O)N1CCC(O)(c2ccc(Cl)cc2)CC1 10.6%, CCC(C)(C)NC(=O)C(c1ccc(O)cc1)N(C(=O)Cn1nnc2ccccc21)c1ccc(NC(C)=O)cc1 (configuration not stated) -8.67%, Cc1onc(-c2c(Cl)cccc2Cl)c1C(=O)NNC(=O)c1c(-c2c(Cl)cccc2Cl)noc1C 9.44%, O=C(C1=C(O)C(=O)N(CCOCCO)C1c1ccccn1)c1cccs1 (configuration not stated) 21.9%, CC(=O)OCCOCn1cnn2c(=O)c(Br)c(C)nc12 1.73%, CN1CCc2nc(SC(C(=O)O)c3ccccc3)c(C#N)c(-c3cccs3)c2C1 (configuration not stated) -22.2%, CC(OC(=O)c1ccc(NS(=O)(=O)c2ccc3[nH]c(=O)[nH]c3c2)cc1)C(=O)Nc1cccc(Cl)c1Cl (configuration not stated) 1.25%, O=C(N/N=C/c1ccco1)c1csc2c1CCCC2 7.09%, COC(=O)c1ccc(C(NC(=O)OCc2ccccc2)/C(F)=C/[C@@H](C)C(=O)O)cc1 (some centres not stated) -2.27%, CCSC1=NCCN1S(=O)(=O)c1ccc(F)cc1 -1.84%, COc1ccc(NS(=O)(=O)c2ccc(N3CCOCC3)c(NC(=O)c3ccccc3Br)c2)cc1 17%, CN(C)S(=O)(=O)c1ccc(C(=O)NCC(C)(C)N2CCOCC2)cc1 -11.7%, Cc1ccc(C(=O)NNC2=Nc3cc([N+](=O)[O-])ccc3OC2)cc1 3.01%, NNC(=O)c1ccc(COCC(F)(F)C(F)F)cc1 1.4%, CCOC(=O)CN(C(=O)COc1nc(C)cc(C)c1C#N)c1ccc(Cl)cc1 1.01%, O=C1NNC(c2ccccc2)=N/C1=C\c1ccc(Cl)cc1 -17%, O=C(Nc1nc2ccc([N+](=O)[O-])cc2s1)c1ccncc1 6.33%, Cc1ccc(N2C(=O)CN=C2Nc2nc(C)cc(C)n2)cc1 7.92%, O=C(Cn1cnc2ccccc2c1=O)Nc1cccc(S(=O)(=O)N2CCCCC2)c1 11.5%, O=C(CCNc1n[nH]c(=O)[nH]c1=O)N/N=C\c1ccc(Br)cc1 -0.51%, N#Cc1c(NCCO)ccc([N+](=O)[O-])c1NCCO 16.9%, Clc1ccc(C[n+]2cc(-c3ccc(Cl)cc3)n3c2CCC3)cc1 16.8%, COc1ccccc1Cn1c(CO)nc2ccccc21 -28.4%, NS(=O)(=O)c1ccc(CNC(=O)c2cnccn2)cc1 7.99%, CC(NC(=O)C(=O)Nc1nccs1)c1ccccc1 (configuration not stated) 2.32%, CC(C)(C)c1ccc(/C=C2\Oc3c(ccc(O)c3CN3CCN(CCO)CC3)C2=O)cc1 -31.8%, CCOc1cc2c(Cl)ncnc2c(OCC)c1OCC -5.3%, CCc1nc(NCCO)c(C#N)c2c1CCCC2 18.4%, Cc1cc(C(=O)OCC(=O)Nc2nccs2)c2ccccc2n1 -4.52%, Cc1ccc(C)c2c1cc(C)c1nnc(SCC(=O)Nc3cccc(C(=O)O)c3)n12 3.44%, O=C(O)c1ccc(/C=N/Nc2nc(N3CCCCC3)nc(N3CCCCC3)n2)cc1 8.17%, O=[N+]([O-])c1ccc2c(c1)C(O)n1nc(-c3ccccc3)nc1S2 (configuration not stated) 0.18%, CCCc1ccc(C(=O)[C@@H]2[C@@H](C(C)=O)N3c4ccc(F)cc4C=C[C@@H]3[C@@]23C(=O)Nc2ccccc23)cc1 10.1%, Cc1ccc2c(c1)nnc1nnc(SCC(=O)O)n12 3.89%, O=C(c1ccc(F)cc1)n1c(=S)nc2ccccn21 15.3%, Cc1cccn2c(CNCC(C)Oc3cccnc3)c(C(=O)N3CCOCC3)nc12 (configuration not stated) -2.58%, Cc1nnc(Nc2ccccc2F)s1 21.3%, OC(CNCc1ccc2c(c1)OCO2)COc1ccccc1 (configuration not stated) 1.14%, Cc1ccc(-c2nc(SCC(=O)Nc3ccccc3OC(F)F)c3c(C)c(C(=O)O)sc3n2)cc1 -23.3%, N#Cc1ccc(Oc2ccc(C(F)(F)F)cc2NC(=O)c2ccc(F)cc2)cc1 18.6%, Cc1cccc(N2CCN(Cc3nc(C4CC4)no3)CC2)n1 -8.44%, O=C(Nc1cccc2c1N(C(=O)c1ccco1)CCC2)c1ccco1 15.4%, Cc1ccc(CNC(=O)c2ccc3c(c2)S(=O)(=O)c2ccccc2C3=O)cc1 3.71%, CC(C)S(=O)(=O)c1csc(NC(=O)Nc2ccc(Cl)cc2)c1Cl -3.14%, Cc1cc(Nc2ccc(N3CCOCC3)cc2)c2cccc(C)c2n1 15.5%, O=S(=O)(c1cccc(-c2nnc3n2CCCCC3)c1)N1CCOCC1 6.72%, CC(C)CCN1NC2(CCC(C)CC2)NC1=S (configuration not stated) 7.9%, COc1ccc(CN2CCOC2=O)cc1OC -3.27%, O=C1N[C@H](Cc2ccccc2)C(=O)N[C@H]1Cc1cn(S(=O)(=O)c2ccccc2)c2ccccc12 -3.92%

inhibition, active:
Cc1ccc(C(=O)COc2cccc(NC(=O)c3ccco3)c2)cc1 89.3%
